# Screening data from PubChem BioAssay.
# DAGLB inhibitor: blocks human DAGLB lipase activity; HEK293T DAGLB membrane lysate, EnzChek fluorogenic substrate; hit rate 0.059% among 340,000; inhibition, % at 5.17 µM; AID 504411; in the data active = inhibition above about 34%;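 also: 0% = enzyme with vehicle and 100% = wells lacking enzyme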
# SENP1 FRET inh: SENP1 (human) catalytic domain inhibition | inhibition, % at 10 µM | hit rate 0.21% among 360,000 | recombinant SENP1 catalytic domain, CyPet-SUMO1-YPet FRET cleavage | Q9P0U3;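 active = inhibition at least 30% at 10 µM, raw YFP signal under a set limit, fluorescence ratio 0.5 to 1.5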;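 also: 0% = enzyme with DMSO and 100% = no enzyme wells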
# Target sequence (Q9P0U3 419-644 limits assumed): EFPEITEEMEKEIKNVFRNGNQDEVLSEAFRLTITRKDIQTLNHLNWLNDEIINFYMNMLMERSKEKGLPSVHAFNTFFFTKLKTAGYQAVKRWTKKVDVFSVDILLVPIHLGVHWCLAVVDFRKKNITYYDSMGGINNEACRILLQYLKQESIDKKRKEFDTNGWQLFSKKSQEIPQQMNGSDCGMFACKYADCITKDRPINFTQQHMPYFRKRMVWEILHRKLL
#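 Material: hSENP1 catalytic domain, recombinant; medium: Tris pH 8 with BME, BSA, NP40 and catalase; compound: single concentration of 10 µM compound, 0.5% DMSO final; technique: FRET read of cyan and yellow fluorescence; timing: 50 min enzyme reaction, room temperature, light-protected; reagent: SFCypet-SUMO1-SFYpet substrate at 25 nM; control set: no-enzyme low, enzyme-DMSO high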
# NRP1-CendR mod: alters CendR peptide binding to human NRP-1. FAM-RPARPAR peptide binding to NRP-1, fluorescence polarization. inhibition, % at 25 µM. hit rate 0.85% among 360,000;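 active = inhibition or corrected inhibition above about 18%, plus a signal ratio from 0.5 to 1.5, limit read from the data, passing the limit was not always enough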
# MT1-MMP act inh: MT1-MMP (human) activation inhibition; P50281; HT1080 RFP-PRO-GFP cells, GFP/RFP ratio fluorescence, overnight; percent of plate control window, DMSO zero; GFP/RFP ratio change, % at 20 µM; hit rate 0.061% among 360,000; AID 651647;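 active = GFP/RFP ratio change of at least 30% with cell ATP level not reduced by more than half and red fluorescence within 50% of control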
#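 Compound: 20 µM single dose, 1% DMSO / System: HT1080 RFP-PRO-GFP cells / Controls: DMSO and RFP-L50D-GFP cell wells / Read-out basis: GFP/RFP fluorescence ratio / Schedule: overnight compound exposure at 37 °C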
# beta cell repl: MIN6 beta-cell proliferation induction; hit rate 0.29% among 330,000; proliferation, % at 10 µM; MIN6 cells proliferation, ATPlite luminescence, 48 h; cells starved in 0.2% serum; 100% = growth in 10% serum;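 active = compounds whose signal lies at least 3.5 SD above the mean of all wells on their plate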;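 also: 0% = DMSO-treated cells in low-serum medium and 100% = 10% serum control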
# Myeloid diff MLP: myeloid differentiation induction; ER-HoxA9 myeloid progenitors, lysozyme-GFP differentiation, flow cytometry; calls only at 10 µM; hit rate 1% among 360,000;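 active = normalized GFP-positive differentiation at or above the plate's own cutoff, the solvent-only control mean plus 3 SD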;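 also: cells exposed to compound for four days before flow analysis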
# * = called active by the depositor; i = inactive; x = not tested or not shown; + = active, no number. This is a sample that favours compounds with a hit; in the whole collection about 2.4% have one here.
SMILES,DAGLB inhibitor,SENP1 FRET inh,NRP1-CendR mod,MT1-MMP act inh,beta cell repl,Myeloid diff MLP
CC(=O)C(=Cc1cccc(C#N)c1)C(=O)c1ccccc1,x,-1,-13,-1,x,i
Cc1cc(/C=C2/SC(=S)N(c3cccc(C(F)(F)F)c3)C2=O)c(C)n1-c1cccnc1,3,-23,-180,-49,-4,+
CN(Cc1ccsc1)C(=O)Cn1cc(Br)ccc1=O,-2,-4,8,2,0,x
O=C1NC[C@H](c2ccccc2)OC(=O)[C@H](Cc2ccc(F)cc2)CC/C=C/C[C@@H]1CC(=O)N(CCO)Cc1ccccc1,1,-1,-5,6,-6,+
CC1CCCCc2nc3c(c(=O)n21)CCCC3 (stereo unspecified),x,0,4,-1,x,i
CCN(C(=O)CSc1nnc(-c2ccccc2Cl)n1C1CCCC1)C1CCS(=O)(=O)C1 (stereo unspecified),0,-1,20*,1,0,i
CN(C)CCCNCCCNC(=O)c1ccncc1,1,-1,0,3,-1,+
CC(=NCc1cccc(Cl)c1)c1nc(-c2ccco2)oc1O,1,-2,-4,3,0,+
O=c1oc(/C=C/c2ccc([N+](=O)[O-])s2)nc2ccccc12,-3,-26,-182,-27,-4,+
COC(=O)C(NC(=O)CCC(=O)N[C@@H](C(=O)OC)c1ccccc1)c1ccccc1 (stereo partly specified),-2,1,25*,0,0,i
Fc1ccc(NCc2cn3ccccc3n2)cc1,-2,7,-55,-24,-2,+
COC(=O)C1N2C(=O)[C@@H](NC(=O)COc3ccccc3)[C@H]2SC1(C)C (stereo partly specified),-1,3,31*,0,-4,i
CNC(=O)c1ccsc1NC(=O)CCS(=O)(=O)c1ccc(F)cc1,1,-1,-2,3,-5,i
O=C(c1cccs1)N1C[C@H](n2cc(-c3ccc(F)cc3)nn2)[C@@H](O)C[C@@H]1c1ccc(Cl)cc1,-6,3,4,0,x,i
O=C(O)C[C@H]1c2cc(F)ccc2S(=O)(=O)N1C1CCCCC1,-1,3,25*,-1,3,i
OC(CCc1ccncc1)COc1ccccc1 (stereo unspecified),0,2,20*,6,0,i
CC1Cc2ccccc2N1C(=S)Nc1ccc(S(N)(=O)=O)cc1 (stereo unspecified),-2,-8,-3,15,-4,+
CC(C)Cn1nc(NC(=O)C2CCCO2)c2cc3ccccc3nc21 (stereo unspecified),-1,-21,22,6,6.5*,i
CN(Cc1ccc(Cl)cc1)C(CCc1ccccc1)C(=O)NC1CCCCC1 (stereo unspecified),x,0,20*,-16,x,i
Cc1cc(C)n(C(CC(=O)N2CCc3ccccc3C2)C(=O)O)n1 (stereo unspecified),-3,-5,-7,-1,-1,+
COc1ccccc1OCCOCCOc1ccc(C)cc1Br,-17,1,-10,-1,-2,+
CCOc1cc(C2C(C#N)=C(N)Oc3n[nH]c(-c4ccncc4)c32)cc([N+](=O)[O-])c1O (stereo unspecified),x,1,32*,7,-4,i
O=C(NCc1ccc2c(c1)OCO2)c1ccc(N2CCCC2=O)cc1,-4,0,4,0,-1,i
Cc1ccc(S(=O)(=O)NC2=NCN(CCOC(=O)c3ccccc3)CN2)cc1,1,1,-2,4,2,i
O=C(OCCOc1ccc(Cl)cc1)c1cc(S(=O)(=O)N2CCCCC2)ccc1N1CCOCC1,-3,0,-14,-8,x,i
SMILES,DAGLB inhibitor,SENP1 FRET inh,NRP1-CendR mod,MT1-MMP act inh,beta cell repl,Myeloid diff MLP
Cc1noc(C)c1NC(=O)Nc1ccc2c(c1)C(=O)N([C@H](C)CO)C[C@H](C)[C@@H](CN(C)S(=O)(=O)c1c(C)noc1C)O2,-3,0,-6,-5,-3,i
O=C(O)c1ccc2c(c1)[C@@H]1C=CC[C@@H]1[C@H](c1ccccn1)N2,2,30,32*,-4,-2,i
Cc1cc(NC(=O)Nc2ccc(C)c(C)c2)no1,0,2,4,2,-2,i
COc1ccc([C@H]2C(C#N)=C([S-])N[C@](C)(O)[C@@H]2[n+]2ccccc2)cc1,x,-33,-23,-14,x,+
CC(O)(c1ccccc1)c1nc(-c2ccccc2)cs1 (stereo unspecified),x,-2,3,2,x,i
C=CCn1c(SCCOc2ccccc2)nnc1C(C)NC(=O)c1ccccc1 (stereo unspecified),0,-1,-2,2,3,i
O=C(NC(=S)Nc1cccnc1)c1cccc(Br)c1,-2,0,4,-1,-1,i
CN1/C(=C\C(=O)CSc2cccc[n+]2[O-])C(C)(C)c2ccccc21,4,1,-25,7,-7,i
CN1/C(=C/C(=O)C2CCC2)Sc2ccccc21,0,0,-3,11,-4,i
COC(=O)[C@H]1C[C@H]2[C@@H]3CC[C@H]4C[C@@H](OC)CC[C@]4(C)[C@H]3CC[C@]2(C)[C@@]2(CCCO2)O1,-1,1,-4,-4,x,i
O=C1COc2ccc(C(=O)c3ccccc3C(=O)O)cc2N1,0,2,4,-4,0,i
COc1ccc(-c2[nH]ncc2N=Nc2cc(C)cc(C)c2)cc1,6,4,2,-8,-6,+
CN1C[C@@H]2C(c3ccc(Cl)nc3)C3(c4cccnc4)CC2(C3)[C@H]1c1ccccc1 (stereo partly specified),0,-10,10,-3,-1,i
O=[N+]([O-])c1cccc(CON=Cc2cc(Cl)ccc2O)c1,-7,-3,1,2,x,i
O=C(Nc1ccc(S(=O)(=O)N2CCCCC2)cc1)C1CCN(C(=O)c2ccco2)CC1,3,0,-2,2,-1,+
CC1CCCN(S(=O)(=O)c2ccc(C(=O)Nc3nnc(-c4ccccc4Cl)o3)cc2)C1 (stereo unspecified),-1,0,3,0,-4,+
CCN(CC(=O)NCc1cccs1)S(=O)(=O)c1ccccc1Cl,1,2,6,-2,2,i
